ChEMBL document CHEMBL3393003, “1,2,3,9b-Tetrahydro-5H-imidazo[2,1-a]isoindol-5-ones as a new class of respiratory syncytial virus (RSV) fusion inhibitors. Part 2: identification of BTA9881 as a preclinical candidate” (Bioorg Med Chem Lett, 2015)
Values after ≈ are worked out from the molar mass of the structure shown.

Legend:
[1] = test system: Respiratory syncytial virus; assay: Antiviral activity against respiratory syncytial virus A2 infected in human Hep2 cells assessed as reduction in virus-induced cytopathic effect after 5 days by MTT assay; format: functional, organism-based; conditions: A2, HEp-2, 120 h
Summary of the method: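 HEp2 cells (1.0 × 10⁴/well) infected at low moi (RSV A2 at moi 0.01) and added to serial compound dilutions; incubated 5 days at 37 °C, 5% CO₂. CPE read by MTT (1 mg/ml) metabolism after 2 h incubation.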

[2] = test system: Respiratory syncytial virus; assay: Potency shift index, ratio of EC50 for respiratory syncytial virus A2 infected in human Hep2 in presence of 1.5 mg/mL Alpha-1-acid glycoprotein to EC50 for respiratory syncytial virus A2 infected in human Hep2 in absence of Alpha-1-acid glycoprotein; format: functional
[3] = Cytotoxicity against human Hep2 cells assessed as reduction in cell viability after 5 days by MTT assay; format: cell-based, HEp-2
Summary of the method: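 Uninfected HEp2 cells (1.0 × 10⁴/well) exposed to serial compound dilutions for 5 days at 37 °C, 5% CO₂. Viability read by MTT (1 mg/ml) metabolism after 2 h incubation.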

[4] = Elimination half life in Sprague-Dawley rat at 2 mg/kg, iv; format: ADME, organism-based; parameters: dose 2 mg/kg, route intravenous; conditions: in vivo, read-out: beta t1/2 (converted)
[5] = Plasma clearance in Sprague-Dawley rat at 2 mg/kg, iv; format: ADME, organism-based; parameters: dose 2 mg/kg, route intravenous
[6] = Apparent volume of distribution in Sprague-Dawley rat at 2 mg/kg, iv; format: ADME, organism-based; parameters: dose 2 mg/kg, route intravenous; conditions: in vivo, read-out: Vz
[7] = test system: Respiratory syncytial virus; assay: Resistance index, ratio of EC50 for drug resistant respiratory syncytial virus B1 expressing F protein L141F mutant to EC50 for wild type Respiratory syncytial virus B1; format: functional
[8] = test system: Respiratory syncytial virus; assay: Resistance index, ratio of EC50 for drug resistant respiratory syncytial virus Long expressing F protein Q494L mutant to EC50 for wild type Respiratory syncytial virus Long
[9] = test system: Respiratory syncytial virus; assay: Resistance index, ratio of EC50 for VP-14637 resistant respiratory syncytial virus Long expressing F protein D489Y mutant to EC50 for wild type Respiratory syncytial virus Long
[10] = test system: Respiratory syncytial virus; assay: Antiviral activity against respiratory syncytial virus Long infected in human Hep2 cells assessed as reduction in virus-induced cytopathic effect after 5 days by MTT assay; format: functional, organism-based; conditions: HEp-2, 120 h
[11] = test system: Respiratory syncytial virus; assay: Antiviral activity against respiratory syncytial virus B1 infected in human Hep2 cells assessed as reduction in virus-induced cytopathic effect after 5 days by MTT assay; format: functional, organism-based; conditions: B1, HEp-2, 120 h
[12] = Lipophilicity, log D of the compound at pH 7.4 by chromatography; format: physicochemical; conditions: buffer
Summary of the method: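 Effective logD measured chromatographically on an LC-ABZ column, octanol-saturated mobile phase at pH 7.4.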

[13] = Kinetic solubility in 0.01M HCl buffer at pH 2.0 by nephelometry; format: physicochemical; conditions: read-out: Kinetic_solubility
Summary of the method: (§1)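 Compound dissolved in DMSO and added to 0.01 M HCl (pH 2) or pH 6.5 isotonic phosphate buffer, 1% final DMSO. Solubility range determined by nephelometry.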

[14] = Kinetic solubility in isotonic phosphate buffer at pH 6.5 by nephelometry; format: physicochemical; conditions: read-out: Kinetic_solubility; summary of the method: as §1
[15] = Elimination half life in Sprague-Dawley rat at 19 mg/kg, po; format: ADME, organism-based; parameters: dose 19 mg/kg, route oral; conditions: in vivo, read-out: beta t1/2 (converted)
Summary of the method: (§2)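 Male Sprague Dawley rats, n = 2, oral dose as suspension in hydroxypropylmethylcellulose, in carboxymethylcellulose, or in 0.5% HPMC/0.5% benzyl alcohol/0.4% Tween80. Cmax (µM), T1/2 and F (%) derived from plasma levels.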

[16] = Cmax in Sprague-Dawley rat at 19 mg/kg, po; format: ADME, organism-based; parameters: dose 19 mg/kg, route oral; conditions: in vivo; summary of the method: as §2
[17] = Oral bioavailability in Sprague-Dawley rat at 19 mg/kg; format: ADME, organism-based; conditions: in vivo; summary of the method: as §2

O=C(c1ccsc1)N1CCN2C(=O)c3ccncc3C12c1ccc(Cl)cc1 (racemic)
EC50 [1]: 170 nM
Ratio EC50 [2]: 27
CC50 at 120 h [3]: > 18000 nM

Cc1oc(-c2ccccc2)cc1C(=O)N1CCN2C(=O)c3ccncc3C21c1ccc(Cl)cc1 (racemic)
EC50 [1]: 1600 nM
CC50 at 120 h [3]: > 15000 nM

O=C(c1cccc(Cl)n1)N1CCN2C(=O)c3ccncc3C12c1ccc(Cl)cc1 (racemic)
EC50 [1]: 110 nM
Ratio EC50 [2]: 27
CC50 at 120 h [3]: > 17000 nM

O=C(c1ccc(F)cc1)N1CCN2C(=O)c3cc[n+]([O-])cc3C12c1ccc(Cl)cc1 (racemic)
half-life [4]: 6.5 h
clearance [5]: 2.4 mL/min/kg
Vd [6]: 1.3 L/kg

Cc1nc(C(=O)N2CCN3C(=O)c4ccncc4C23c2ccc(Cl)cc2)cs1 (racemic)
EC50 [1]: 73 nM
Ratio EC50 [2]: 5.7
CC50 at 120 h [3]: > 18000 nM

O=C(c1cccs1)N1CCN2C(=O)c3ccncc3C12c1ccc(Cl)cc1 (racemic)
EC50 [1]: 130 nM
Ratio EC50 [2]: 12
CC50 at 120 h [3]: > 18000 nM

Cc1cc(C(=O)N2CCN3C(=O)c4ccncc4C32c2ccc(Cl)cc2)c(C)o1 (racemic)
EC50 [1]: 120 nM
Ratio EC50 [2]: 14
CC50 at 120 h [3]: > 18000 nM

O=C(c1ccc(F)cc1)N1CCN2C(=O)c3ccncc3[C@]12c1ccc(Cl)cc1
EC50 [1]: 110 nM

O=c1n(Cc2nc3ccccc3n2CCCCO)c2cnccc2n1C1CC1
Ratio EC50 [7]: >345
Ratio EC50 [8]: 10
Ratio EC50 [9]: >20000

O=C(c1ccc(F)cc1)N1CCN2C(=O)c3ccncc3C12c1ccc(Cl)cc1 (racemic)
Ratio EC50 [2]: 7.2
half-life [4]: > 24 h
clearance [5]: 2.7 mL/min/kg
Vd [6]: 6 L/kg

O=C(NCc1ccc(F)cc1)N1CCN2C(=O)c3ccncc3C12c1ccc(Cl)cc1 (racemic)
EC50 [1]: 930 nM
CC50 at 120 h [3]: > 20000 nM

Cc1ccc(CCCO)c(NCc2ccc3nc(NCCCN4CCOCC4)n(Cc4nc(C)ccc4O)c3c2)c1
Ratio EC50 [7]: >3333
Ratio EC50 [8]: 11.5
Ratio EC50 [9]: >10000

Cn1cnc(C(=O)N2CCN3C(=O)c4ccncc4C23c2ccc(Cl)cc2)c1 (racemic)
EC50 [1]: 750 nM
CC50 at 120 h [3]: > 20000 nM

Cn1cc(C(=O)N2CCN3C(=O)c4ccncc4[C@@]32c2ccc(Cl)cc2)c(C(F)(F)F)n1
EC50 [1]: 7.2 nM
EC50 [10]: 6.4 nM
EC50 [11]: 100 nM
chromatographic logD [12]: 3
solubility kinetic [13]: > 100 µg/mL
solubility kinetic [14]: 25 µg/mL (≈ 54.1 µM)

O=C(c1ccon1)N1CCN2C(=O)c3ccncc3C12c1ccc(Cl)cc1 (racemic)
EC50 [1]: 180 nM
Ratio EC50 [2]: 11
CC50 at 120 h [3]: > 20000 nM

O=C(c1cccnc1)N1CCN2C(=O)c3ccncc3C12c1ccc(Cl)cc1 (racemic)
EC50 [1]: 210 nM
Ratio EC50 [2]: 2.8
CC50 at 120 h [3]: > 51000 nM

Cn1cncc1C(=O)N1CCN2C(=O)c3ccncc3C21c1ccc(Cl)cc1 (racemic)
EC50 [1]: 730 nM
CC50 at 120 h [3]: > 20000 nM

O=C(c1ccccn1)N1CCN2C(=O)c3ccncc3C12c1ccc(Cl)cc1 (racemic)
EC50 [1]: 770 nM
CC50 at 120 h [3]: > 19000 nM

O=C(c1cccnc1)N1CCN2C(=O)c3ccncc3[C@@]12c1ccc(Cl)cc1
EC50 [1]: > 1200 nM

O=C(c1ccoc1)N1CCN2C(=O)c3ccncc3[C@]12c1ccc(Cl)cc1
EC50 [1]: 10 nM
EC50 [10]: 32 nM
EC50 [11]: 85 nM
chromatographic logD [12]: 2.5
solubility kinetic [13]: 50 µg/mL (≈ 132 µM)
solubility kinetic [14]: > 100 µg/mL
half-life [4]: 2.4 h
clearance [5]: 55 mL/min/kg
Vd [6]: 11 L/kg
half-life [15]: 3.1 h
Cmax [16]: 770 nM
bioavailability [17]: 35%

O=C(c1ccc(F)cc1)N1CCN2C(=O)c3cc[n+]([O-])cc3[C@]12c1ccc(Cl)cc1
EC50 [1]: 170 nM
